This is a sample that favours compounds with a hit; in the whole collection about 2.2% have one here.
LEDGF integ inh = blocks HIV-1 LEDGF/p75-dependent DNA integration. TR-FRET IN-LEDGF/p75 DNA integration, Eu/Cy5. inhibition, % at 3.7 µM. 370,000 tested, 0.64% active. AID 743269;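 active means inhibition above the screen-wide mean plus 3 SD, cut at about 13% in these data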;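 further: signal is the Cy5 over europium emission ratio at 671 and 618 nm; 0% = plate median of compound wells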
ABHD4 inh = ABHD4 (mouse) inhibition, primary FP screen; Q8VD66; purified mABHD4, FP-Rh probe fluorescence polarization; inhibition, % at 8.92 µM; 370,000 tested, 0.54% active; AID 720543;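 active means inhibition exceeding the mean over every tested compound plus 3 SD, cut at about 30% in these data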;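 further: 0% = plate median of compound wells and 100% = S159A mutant with DMSO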
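Assay system: mouse ABHD4 enzyme, wild type / Also added: fluorescent activity-based probe FP-Rh / Doses: single nominal dose of 8.92 µM, 0.89% DMSO final / Timing: 45 min compound pre-incubation plus 60 min probe step, 25 °C / Signal: FP readout, ex 525 nm / em 598 nm / Control set: S159A mutant/DMSO as 100%, compound-well median as 0%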
TDP2 inh = TDP2 (human) inhibition, absorbance primary screen | O95551 | recombinant TDP2, T5PNP hydrolysis, p-nitrophenol absorbance 415 nm | inhibition, % at 12.8 µM | 370,000 tested, 0.34% active | AID 720702;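 active means inhibition above the mean of all tested compounds plus 3 SD, set per campaign, cut at about 25% in these data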;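 further: 0% = DMSO with enzyme and 100% = buffer with substrate but no TDP2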
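System – recombinant human TDP2 · Amount – 120 nM TDP2 per well · Buffer or medium – Mg2+-containing Tris-HCl buffer, pH 7.5 · Reagent – T5PNP substrate, 5 mM · Dosing – 12.8 µM single point, 1% DMSO · Incubation – 2 h at 37 °C · Measured by – epi absorbance · Read-out basis – percent inhibition · Benchmarks – high control without enzyme, low control DMSO plus TDP2 · Repeats – singlicate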
TCR CD3 inh = blocks the human TCR-CD3 interaction | TAMRA-labeled TCR probe fluorescence, biochemical | inhibition, % at 9.4 µM | 360,000 tested, 0.37% active | AID 651800; in the data active means inhibition above about 19%;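 further: recombinant mutant TCR 2C K166C tagged with TAMRA read by polarization; 0% = receptor in buffer alone and 100% = receptor with positive control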
SIAE inh = human SIAE inhibition, primary screen | Q9HAT2 | SIAE FP-Rh probe binding, fluorescence polarization | inhibition, % at 9.66 µM | 370,000 tested, 0.69% active | AID 1053197;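 active means inhibition above a cutoff: mean of compounds within the control limits plus 3 SD of those, cut at about 17% in these data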;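 further: 0% = plate median of compound wells and 100% = probe without SIAE protein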
Target sequence (Q9HAT2 whole entry, looked up): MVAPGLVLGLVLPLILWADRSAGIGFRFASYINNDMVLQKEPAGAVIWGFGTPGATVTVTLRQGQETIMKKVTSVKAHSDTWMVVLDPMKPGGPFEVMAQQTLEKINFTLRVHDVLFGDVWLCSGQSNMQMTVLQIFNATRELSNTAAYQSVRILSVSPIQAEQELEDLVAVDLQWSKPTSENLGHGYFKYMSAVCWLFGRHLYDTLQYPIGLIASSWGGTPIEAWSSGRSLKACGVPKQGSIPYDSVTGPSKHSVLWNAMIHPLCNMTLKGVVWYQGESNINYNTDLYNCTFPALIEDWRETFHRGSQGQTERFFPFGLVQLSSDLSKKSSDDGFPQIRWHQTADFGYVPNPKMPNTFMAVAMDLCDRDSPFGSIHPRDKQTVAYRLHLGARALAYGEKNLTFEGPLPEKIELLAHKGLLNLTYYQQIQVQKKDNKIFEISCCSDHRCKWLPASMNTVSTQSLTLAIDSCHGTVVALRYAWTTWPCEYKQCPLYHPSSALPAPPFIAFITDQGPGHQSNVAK
HTRA1 inhibitor = inhibitors of human serine peptidase HTRA1 | recombinant HTRA1, FP-rhodamine activity-based probe, fluorescence polarization | Q92743 | 340,000 tested, 0.5% active | AID 504803 | inhibition, % at 5.96 µM; in the data active means inhibition above about 36%;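 further: 0% = enzyme with DMSO and 100% = wells lacking enzyme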
IN multimer up = activates HIV-1 integrase multimerization in LEDGF counter-screen | AID 1053131 | shares compounds with LEDGF integ inh | activation, % at 7.7 µM | 2,000 tested, 17% active | TR-FRET HIV-1 integrase multimerization, biochemical; in the data active means activation above about 8.9%
TR-FRET interf = counter-screen for LEDGF/p75 integration inhibitors: TR-FRET optical interference; AID 1053135; shares compounds with LEDGF integ inh; TR-FRET optical interference counterscreen, HIV-1 IN multimerization; 2,000 tested, under 10 active; inhibition, % at 7.7 µM;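 active means inhibition above the mean over all tested compounds plus 3 SD, which no compound reached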;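 further: 0% = integrase with antibodies and DMSO and 100% = antibodies without integrase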
LEDGF integ conf = LEDGF/p75-dependent HIV-1 integration inhibition, confirmation; shares compounds with LEDGF integ inh; TR-FRET LEDGF/p75-dependent HIV-1 integration, biochemical; inhibition, % at 3.7 µM; 2,000 tested, 36% active; in the data active means inhibition above about 14%
Active calls of the source: *; . = not tested or not shown.

SMILES | LEDGF integ inh | ABHD4 inh | TDP2 inh | TCR CD3 inh | SIAE inh | HTRA1 inhibitor | IN multimer up | TR-FRET interf | LEDGF integ conf
CCCC(=O)Nc1ccc2oc(=O)ccc2c1 | 35* | 3 | -1 | 2 | -5 | -1 | -1 | 4 | 0
O=C1c2cc(O)c(O)cc2OC(c2ccc(O)c(O)c2)C1O (configuration not stated) | 49* | 10 | -3 | 4 | 9 | 30 | 15* | -75 | 55*
O=C(OC12CCCN(C1)/C(=C/c1ccccc1)C2)C1CCCCC1 (configuration not stated) | 2 | -6 | -4 | . | -1 | . | . | . | .
CN(C)CCCCCNCCCNC(=O)/C=N\O | -2 | -3 | -4 | 1 | -1 | -1 | . | . | .
CCOC(=O)N1CCN(C(=O)C[C@H]2C[C@@]3(C(=O)OC)C(=C[C@H](C(C)C)O[C@@H]3C3CC3)N(Cc3ccco3)C2=O)CC1 | 2 | 2 | 5 | . | -1 | . | . | . | .
COc1ccc(S(=O)(=O)Nc2ccc(F)c(F)c2)cc1Cl | 35* | -7 | -3 | 5 | 0 | -5 | 2 | -6 | -6
Cc1cccc(C)c1NC(=O)CCCCCC1NC(=O)NC1C (configuration not stated) | 20* | -4 | 9 | 8 | 8 | -1 | -2 | 9 | 10
CCC[C@@H](CN1CCC[C@H]1CN1C(N)=NC[C@@H]1Cc1ccccc1)N1C[C@@H]([C@H](C)CC)N(CCc2ccc(Cl)c(Cl)c2)C1=N | . | . | . | . | . | 4 | . | . | .
Cc1cccc(-c2ccc3[nH]c4c(c3c2)CCN2C[C@@H]([C@H](C)OC(=O)Nc3ccccc3C)[C@@H](N(C)C(=O)Nc3ccccc3C)C[C@@H]42)c1 | 56* | 21 | -1 | -7 | -6 | -25 | 2 | -5 | -5
O=C(c1cn(-c2ccccc2)nc1-c1ccncc1)n1nnc2ccccc21 | 16* | -1 | 6 | 1 | -7 | 1 | 1 | -7 | 0
CC(Sc1nnc(-c2ccccc2Br)o1)C(=O)N1CCOCC1 (configuration not stated) | 23* | -1 | 17 | 2 | 13 | -1 | -2 | 8 | -4
O=C(CNC(=O)c1ccccc1)Sc1ccccc1 | -4 | 6 | -7 | -1 | 1 | 5 | . | . | .
O=C(N/N=C/C=C\c1ccco1)c1cccs1 | 15* | 21 | 16 | -2 | 11 | . | 8 | -30 | 20*
COC(=O)\C(C(C)=O)=C(/C=C/C=C/N(C)C)N(C)C | 34* | 11 | 13 | 9 | 3 | -3 | 1 | -5 | 10
Cc1ccc(C)c(OCCC(=O)OCC(=O)c2c(N)n(C)c(=O)n(C)c2=O)c1 | 24* | 4 | -3 | -3 | 3 | -6 | -1 | 4 | -2
CCC(=O)Oc1ccc2c(c1)O/C(=C\c1ccco1)C2=O | 25* | 19 | -6 | -1 | 2 | . | 7 | -36 | 10
Cc1c(C(=O)NCCN2CCOCC2)oc2ccc(Br)cc12 | 18* | 3 | 3 | -4 | -5 | 3 | 0 | 0 | 9
CCCCNC(=O)C[C@H]1C[C@@]2(C(=O)OC)C(=C[C@H](C(C)(C)C)O[C@@H]2C)N(Cc2ccc(Cl)cc2Cl)C1=O | -2 | -6 | -10 | . | 3 | . | . | . | .
COCCN1Cc2cc(C(=O)OC)c3c(c2C1=O)c1cc(OC)ccc1n3S(=O)(=O)c1ccc(F)cc1 | 0 | -8 | 3 | -1 | -1 | . | . | . | .
CCCCOc1ccc(C(=O)N/C(=C\c2ccc([N+](=O)[O-])cc2)C(=O)OCc2ccco2)cc1 | 21* | -3 | 1 | 4 | -5 | -11 | 0 | -1 | -2
COC(=O)C[C@H]1CC[C@@H]2[C@H](COc3ccc(NS(C)(=O)=O)cc3C(=O)N2C)O1 | -3 | 7 | 4 | . | -3 | . | . | . | .
CCCC[C@H]1C2CC(OC(=O)Nc3ccccc3C)C(C2)[C@H]2CCCCN21 (some centres not stated) | -3 | 4 | 7 | . | -2 | . | . | . | .
COc1cc(COC(=O)c2cnc(C)cn2)c(OC)cc1Br | 37* | 2 | 14 | 0 | 3 | -1 | 3 | -16 | 4
O=C1CSC(c2ccc(Cl)c(Cl)c2)N1c1nccs1 (configuration not stated) | 18* | -8 | -9 | 4 | -3 | -16 | -2 | 11 | -4
O=C(c1coc(=O)c(Br)c1)N1CCCc2ccccc21 | 19* | 16 | 1 | 1 | -12 | 14 | -1 | 4 | 17*
SMILES | LEDGF integ inh | ABHD4 inh | TDP2 inh | TCR CD3 inh | SIAE inh | HTRA1 inhibitor | IN multimer up | TR-FRET interf | LEDGF integ conf
COc1ccc2c(c1)C(c1ccc(C)o1)=NNC(c1cccnc1)=N2 | 19* | 11 | -9 | -3 | 4 | 11 | 1 | -4 | -4
O=C(O)CC(Sc1ccc(Cl)cc1)C(=O)Nc1ccccc1 (configuration not stated) | 2 | 2 | 1 | 1 | -1 | . | . | . | .
COc1cccc(C2C(C(=O)Nc3ccccc3)=C(C)N=c3s/c(=C/c4ccc(OCC(=O)O)cc4)c(=O)n32)c1 (configuration not stated) | 4 | -56 | 8 | 11 | -27 | -25 | . | . | .
O=C(O)CCCCC1SCC2NC(=O)NC21 (configuration not stated) | 70* | 2 | 5 | -2 | -2 | -2 | -2 | 9 | 63*
CC(C)C[C@H]1COc2ccc(Cl)cc2S(=O)(=O)N1C[C@H](NC(=O)OC(C)(C)C)C(C)C | 4 | 3 | 7 | 8 | -2 | . | . | . | .
CCn1ncc(NC(=S)Nc2ccc(OC)c(OC)c2)c1C(N)=O | 14* | 18 | 16 | 5 | 9 | 4 | 1 | -4 | -4
CCCCn1c(NC(C)=O)c(C#N)c2nc3ccccc3nc21 | 0 | -3 | 1 | 3 | -4 | -7 | . | . | .
Cc1ccsc1CN(C)CC(=O)Nc1ccc([N+](=O)[O-])cc1Cl | 1 | 3 | 14 | 13 | -1 | -5 | . | . | .
COc1ccc(/C=N/n2c(N)nc3ccccc32)cc1OC | 24* | 9 | -4 | 3 | -7 | 2 | 0 | 1 | -7
COc1ccc(/C=N/Nc2nc(C)cc(-c3ccccc3)n2)c(OC)c1 | 7 | 2 | 1 | -2 | -1 | 1 | . | . | .
C[C@H](O)[C@@H]1CN2CCc3c([nH]c4cccc(-c5ccccc5)c34)[C@@H]2C[C@@H]1N(C)C(=O)C1CCCCC1 | 3 | 7 | -12 | . | 2 | . | . | . | .
NC(=S)N/N=C/c1cccc(O)c1O | 11 | 15 | 5 | -7 | 9 | 8 | . | . | .
O=C(CSc1nccc(=O)[nH]1)N1N=C2/C(=C/c3ccco3)CCCC2C1c1ccco1 (configuration not stated) | 37* | 10 | -4 | 9 | 16 | 6 | 2 | -9 | 19*
